Structures are written as SMILES. The source made the active and inactive calls. The rule behind the calls is not given here.

The subject of one assay is A549. In words: Cytotoxicity against human A549 cells after 48 hrs by MTT assay. It is filed as functional, cell-based. To be noted: A549, 48 h. Summed up: (§1)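 Human cancer cell lines (A549 lung, MCF-7 breast, DU-145 prostate, HeLa cervical) exposed to compounds for 48 h; 50% inhibitory concentration derived, average of three individual experiments; doxorubicin reference agent.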

A further assay has as its system MCF7. In words: Cytotoxicity against human MCF7 cells after 48 hrs by MTT assay. It is filed as functional, cell-based. To be noted: MCF7, 48 h. The method in brief:
as §1

For another assay, the system named is DU-145. In words: Cytotoxicity against human DU145 cells after 48 hrs by MTT assay. To be noted: DU-145, 48 h. The format is functional, cell-based. The method in brief: as §1
Another assay deals with HeLa. The assay is described as follows: Cytotoxicity against human HeLa cells after 48 hrs by MTT assay. It is filed as functional, cell-based. The method in brief: as §1
The target in assay [1] is DNA topoisomerase II (Homo sapiens) (UniProt P11388+Q02880). In words: Interfacial poisoning activity at DNA-topoisomerase 2 (unknown origin) using catenated kDNA as substrate assessed as linear DNA formation at 1 to 100 uM after 30 mins by agarose gel electrophoresis. The format is protein assay. Summed up: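 Catenated DNA incubated with topo II and compound at 1, 10 and 100 µM; gel products scored for linear DNA (poison type) versus nicked circular/relaxed DNA retained in wells (catalytic inhibitor type); etoposide at 1, 10, 100 µM as control.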

Regarding `Cn1c2ccccc2c2cc(CNC(=S)SCc3ccccc3)nc(-c3ccc(F)cc3)c21`, the IC50 in the assay with A549 is 6.76 µM; with MCF7, 2.75 µM; with DU-145 it was 4.78 µM; with HeLa it was 3.16 µM.

For `COc1cc(-c2nc(CN)cc3c4ccccc4n(C)c23)cc(OC)c1OC`, the IC50 in the assay with A549 was 18.2 µM; with MCF7, 15.1 µM; in the assay on DU-145, 14.8 µM; in the assay with HeLa, 19.9 µM.

In the case of `COc1cccc2c1C(=O)c1c(O)c3c(c(O)c1C2=O)C[C@@](O)(C(=O)CO)C[C@@H]3O[C@H]1C[C@H](N)[C@H](O)[C@H](C)O1` [DOXORUBICIN], the IC50 in the assay with A549 was 1.58 µM; in the assay with MCF7 it was 0.96 µM; with DU-145, 1.38 µM; with HeLa, 2.63 µM.

Regarding `CSC(=S)NCc1cc2c([nH]c3ccccc32)c(-c2ccc(C(F)(F)F)cc2)n1`, the IC50 in the assay on A549 stood at 16.9 µM; with MCF7, 15.8 µM; with DU-145, 9.54 µM; in the assay with HeLa it was 12.6 µM.

As to `COc1cc(-c2nc(CNC(=S)SC)cc3c2[nH]c2ccccc23)cc(OC)c1OC`, the IC50 with A549 amounted to 8.12 µM; in the assay on MCF7 it was 8.91 µM; in the assay on DU-145, 5.62 µM; with HeLa it was 11.3 µM.

Take `COc1ccc(-c2nc(CNC(=S)SCc3ccccc3)cc3c4ccccc4n(C)c23)cc1`: the IC50 was 9.12 µM in the assay with A549, 3.36 µM in the assay on MCF7, 6.91 µM in the assay on DU-145 and 13.8 µM in the assay with HeLa.

As to `Cn1c2ccccc2c2cc(CN)nc(-c3ccc(C(F)(F)F)cc3)c21`, the IC50 in the assay on A549 was 19.2 µM; in the assay on MCF7, 11.7 µM; in the assay with DU-145, 7.76 µM; with HeLa it was 15.1 µM.

For the compound `Fc1ccc(-c2nc(CNC(=S)SCc3ccccc3)cc3c2[nH]c2ccccc23)cc1`, the IC50 worked out at 39.8 µM in the assay with A549, 7.41 µM in the assay with MCF7, 3.71 µM in the assay with DU-145 and 3.81 µM with HeLa.

`C=CCSC(=S)NCc1cc2c([nH]c3ccccc32)c(-c2ccc(OC)cc2)n1`: the IC50 worked out at 51.4 µM in the assay with A549, 38.8 µM in the assay with MCF7, 46.7 µM in the assay on DU-145 and 59.1 µM in the assay with HeLa.

For `COc1cc(-c2nc(CN)cc3c2[nH]c2ccccc23)cc(OC)c1OC`, the IC50 with A549 turned out to be 15.1 µM; with MCF7, 18.6 µM; in the assay with DU-145, 18.3 µM; in the assay with HeLa, 21.7 µM.

In the case of `Cn1c2ccccc2c2cc(CN)nc(-c3ccc(F)cc3)c21`, the IC50 with A549 was found to be 19.5 µM; in the assay on MCF7 it was 16.6 µM; in the assay with DU-145, 10 µM; with HeLa it was 20.5 µM.

For `C=CCSC(=S)NCc1cc2c3ccccc3n(C)c2c(-c2ccc(C(F)(F)F)cc2)n1`, the IC50 in the assay with A549 was found to be 4.26 µM; in the assay with MCF7, 4.78 µM; in the assay on DU-145, 1.99 µM; in the assay on HeLa, 4.67 µM.

In the case of `COc1ccc(-c2nc(CNC(=S)SC)cc3c2[nH]c2ccccc23)cc1`, the IC50 in the assay with A549 is 7.94 µM; with MCF7, 8.51 µM; in the assay with DU-145 it was 1.14 µM; in the assay with HeLa, 7.78 µM.

In the case of `COc1cc(-c2nc(CNC(=S)SCc3ccccc3)cc3c2[nH]c2ccccc23)cc(OC)c1OC`, the IC50 is 27.5 µM in the assay with A549, 25.8 µM in the assay with MCF7, 17.3 µM in the assay on DU-145 and 14.5 µM in the assay with HeLa.

Regarding `C=CCSC(=S)NCc1cc2c([nH]c3ccccc32)c(-c2cc(OC)c(OC)c(OC)c2)n1`, the IC50 came out at 12.8 µM with A549, 15.8 µM with MCF7, 13.8 µM with DU-145 and 23.2 µM with HeLa.

Consider `C=CCSC(=S)NCc1cc2c3ccccc3n(C)c2c(-c2ccc(OC)cc2)n1`, for which the IC50 amounted to 10 µM in the assay with A549, 3.2 µM in the assay with MCF7, 2.5 µM in the assay with DU-145 and 8.3 µM in the assay on HeLa.

Take `COc1ccc(-c2nc(CNC(=S)SCc3ccccc3)cc3c2[nH]c2ccccc23)cc1`: the concentration for half-maximal inhibition (IC50) in the assay on A549 stood at 17.7 µM; with MCF7, 10 µM; in the assay on DU-145, 13.8 µM; with HeLa it was 24.1 µM.

With `C=CCSC(=S)NCc1cc2c3ccccc3n(C)c2c(-c2cc(OC)c(OC)c(OC)c2)n1`, the IC50 with A549 came out at 18.1 µM; in the assay on MCF7, 20.6 µM; in the assay on DU-145 it was 19.4 µM; with HeLa, 19.9 µM.

As to `C=CCSC(=S)NCc1cc2c3ccccc3n(C)c2c(-c2ccc(F)cc2)n1`, the concentration for half-maximal inhibition (IC50) in the assay with A549 came to 6.02 µM; in the assay with MCF7, 3.01 µM; with DU-145, 2.88 µM; with HeLa, 2.57 µM.

Turning to `COc1ccc(-c2nc(CN)cc3c4ccccc4n(C)c23)cc1`, the IC50 worked out at 20.1 µM with A549, 16.6 µM in the assay on MCF7, 12.8 µM in the assay on DU-145 and 14.8 µM with HeLa.

In the case of `C=CCSC(=S)NCc1cc2c([nH]c3ccccc32)c(-c2ccc(C(F)(F)F)cc2)n1`, the IC50 was found to be 18.6 µM in the assay on A549, 10.9 µM with MCF7, 7.76 µM with DU-145 and 10.6 µM in the assay with HeLa.

`NCc1cc2c([nH]c3ccccc32)c(-c2ccc(C(F)(F)F)cc2)n1`: the IC50 in the assay on A549 turned out to be 15.8 µM; with MCF7 it was 12 µM; with DU-145, 9.12 µM; in the assay on HeLa it was 15.8 µM.

With `COc1ccc(-c2nc(CNC(=S)SC)cc3c4ccccc4n(C)c23)cc1`, the IC50 in the assay on A549 is 5.12 µM; in the assay on MCF7, 1.51 µM; in the assay on DU-145, 1.41 µM; in the assay with HeLa it was 2.57 µM.

Take `COc1cc(-c2nc(CNC(=S)SC)cc3c4ccccc4n(C)c23)cc(OC)c1OC`: the IC50 in the assay on A549 was found to be 12.5 µM; with MCF7 it was 15.2 µM; with DU-145 it was 6.16 µM; in the assay on HeLa, 16.9 µM.

With `C=CCSC(=S)NCc1cc2c([nH]c3ccccc32)c(-c2ccc(F)cc2)n1`, the IC50 worked out at 16.7 µM in the assay on A549, 6.6 µM in the assay on MCF7, 3.98 µM in the assay on DU-145 and 4.46 µM with HeLa.

In the case of `Cn1c2ccccc2c2cc(CNC(=S)SCc3ccccc3)nc(-c3ccc(C(F)(F)F)cc3)c21`, the IC50 with A549 came to 5.12 µM; in the assay on MCF7, 4.31 µM; with DU-145 it was 2.08 µM; in the assay with HeLa, 4.78 µM.

As to `COc1ccc(-c2nc(CN)cc3c2[nH]c2ccccc23)cc1`, the IC50 with A549 was 17.8 µM; with MCF7, 18.9 µM; with DU-145, 17.4 µM; in the assay with HeLa it was 18.6 µM.

In the case of `COc1cc([C@@H]2c3cc4c(cc3[C@@H](O[C@@H]3O[C@@H]5CO[C@@H](C)O[C@H]5[C@H](O)[C@H]3O)[C@H]3COC(=O)[C@H]23)OCO4)cc(OC)c1O`, the result in assay [1] was Active.

With `NCc1cc2c([nH]c3ccccc32)c(-c2ccc(F)cc2)n1`, the IC50 is 21.1 µM with A549, 17.9 µM in the assay with MCF7, 13.8 µM in the assay on DU-145 and 22.5 µM in the assay with HeLa.

Take `CSC(=S)NCc1cc2c3ccccc3n(C)c2c(-c2ccc(F)cc2)n1`: the IC50 amounted to 5.62 µM with A549, 1.86 µM in the assay with MCF7, 1.45 µM in the assay on DU-145 and 2.39 µM in the assay on HeLa.

Regarding `FC(F)(F)c1ccc(-c2nc(CNC(=S)SCc3ccccc3)cc3c2[nH]c2ccccc23)cc1`, the IC50 in the assay with A549 was found to be 9.33 µM; in the assay on MCF7, 12.3 µM; in the assay with DU-145, 5.88 µM; in the assay on HeLa it was 3.98 µM.

For the compound `COc1cc(-c2nc(CNC(=S)SCc3ccccc3)cc3c4ccccc4n(C)c23)cc(OC)c1OC`, the IC50 with A549 worked out at 14.1 µM; in the assay with MCF7, 13.9 µM; in the assay with DU-145, 10.6 µM; in the assay on HeLa, 12.3 µM.

For the origin of these results see ChEMBL document CHEMBL3603803, “Design and synthesis of dithiocarbamate linked β-carboline derivatives: DNA topoisomerase II inhibition with DNA binding and apoptosis inducing ability” (Bioorg Med Chem, 2015).
